A short description of series [1]: Drug uptake in BALB/c mouse lungs at 25 mg/kg, po via gavage measured after 2 hrs post dose by LC-MS analysis. In kind it is ADME, organism-based, Lung. The following applies: in vivo.
The nature of series [2]: Hepatic clearance in Sprague-Dawley rat liver microsomes at 1 uM preincubated for 5 mins followed by NADPH addition and measured after 45 mins by LC/MS/MS analysis. Format: ADME, microsome. In outline: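 Pooled liver microsomes at 0.5 mg/mL: human (mixed gender), male Sprague-Dawley rat, or male CD-1 mouse, with test compound at 1 μM, triplicate. In vitro t1/2 is scaled to CLint (45 mg microsomes/g liver; 45 g liver/kg scaling factor). CLhep uses well-stirred model with hepatic blood flow 21 (human), 70 (rat), 90 (mouse) mL/min/kg.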

Series [3] is described as follows: Hepatic clearance in CD1 mouse liver microsomes at 1 uM preincubated for 5 mins followed by NADPH addition and measured after 45 mins by LC/MS/MS analysis. In kind it is ADME, microsome.
Series [4] addresses Sterol 14-alpha demethylase (Trypanosoma cruzi (strain CL Brener)) (UniProt Q7Z1V1). Kind of series: Inhibition of Trypanosoma cruzi Y CYP51 expressed in Escherichia coli using [3-3H]-eburicol as substrate after 60 mins by LC-MS analysis. A digest of the protocol:
(§1)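 Reconstituted reaction: 1 μM purified CYP51, 2 μM T. brucei NADPH-P450 reductase, 100 μM dilauroylphosphatidylcholine, isocitrate dehydrogenase/isocitrate regeneration, 50 mM K phosphate pH 7.2, 10% glycerol. [3-3H]sterol substrate at 50 μM final (eburicol for T. cruzi; obtusifoliol for T. brucei and L. infantum) with inhibitor at 1.1 μM final. Preincubate 60 s at 37 °C, start with 100 μM NADPH, run 60 min, EtOAc extraction. Gives % inhibition of 14α-demethylation, triplicate, mean ± SD.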

Series [5] in a line: Drug uptake in BALB/c mouse blood at 25 mg/kg, po via gavage measured after 2 hrs post dose by LC-MS analysis. In kind it is ADME, organism-based. The note with it: in vivo.
Series [6] can be described thus: Drug uptake in BALB/c mouse heart at 25 mg/kg, po via gavage measured after 2 hrs post dose by LC-MS analysis. Format: ADME, organism-based. The note with it: in vivo.
Series [7] is described as follows: Drug uptake in BALB/c mouse heart at 25 mg/kg, po via gavage measured after 4 hrs post dose by […]. In kind it is ADME, organism-based. The note with it: read-out: Drug uptake. A digest of the protocol: (§2)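 BALB/c mice get a single oral gavage dose of 25 mg/kg; tissues are collected 4 h post-dose. About 100 mg tissue is diluted 5-fold in PBS and homogenized. Homogenate is extracted as for plasma (ketoconazole internal standard, acetonitrile extraction) and quantified by HPLC-UV at 291 nm, 0.1 μM detection limit, n=2.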

Series [8] is described as follows: Drug uptake in BALB/c mouse liver at 25 mg/kg, po via gavage measured after 4 hrs post dose by […]. Format: ADME, organism-based. The note with it: read-out: Drug uptake. In outline: as §2
The target of series [9] is Putative lanosterol 14-alpha-demethylase (Leishmania infantum) (UniProt A2TEF2). The series is described as follows: Inhibition of Leishmania infantum CYP51 expressed in Escherichia coli using [3-3H]-obtusifoliol as substrate after 60 mins by LC-MS analysis. A digest of the protocol: as §1
Series [10] in a line: Drug uptake in BALB/c mouse spleen at 25 mg/kg, po via gavage measured after 4 hrs post dose by […]. Format: ADME, organism-based. The note with it: read-out: Drug uptake. A digest of the protocol: as §2
Series [11] is described as follows: Intrinsic clearance in Sprague-Dawley rat liver microsomes at 1 uM preincubated for 5 mins followed by NADPH addition and measured after 45 mins by LC/MS/MS analysis. In kind it is ADME, microsome. The note with it: read-out: CLH.
Series [12] in a line: Hepatic clearance in human liver microsomes at 1 uM preincubated for 5 mins followed by NADPH addition and measured after 45 mins by LC/MS/MS analysis. Format: ADME, microsome.
A short description of series [13]: Drug uptake in BALB/c mouse blood at 25 mg/kg, po via gavage measured after 4 hrs post dose by […]. Format: ADME, organism-based. The note with it: read-out: Drug uptake. A digest of the protocol: as §2
Series [14] is described as follows: Maximum plasma concentration in BALB/c mouse at 25 mg/kg, po via gavage by […]. In kind it is ADME, organism-based. On the set-up: dose 25 mg/kg, route oral. A digest of the protocol:
(§3)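 Single oral gavage dose of 25 mg/kg in BALB/c mice; blood sampled at 1, 2, 4, 6, 10, 16, 24 h. Plasma is diluted in PBS with ketoconazole internal standard, extracted with 80% acetonitrile, dried and redissolved. Analysed by reversed-phase HPLC with UV at 291/250 nm, 0.1 μM detection limit. Lifetime is time until undetectable.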

Series [15] is described as follows: Drug uptake in BALB/c mouse lungs at 25 mg/kg, po via gavage measured after 4 hrs post dose by […]. In kind it is ADME, organism-based, Lung. The following applies: read-out: Drug uptake. In outline: as §2
Series [16] in a line: Drug uptake in BALB/c mouse brain at 25 mg/kg, po via gavage measured after 4 hrs post dose by […]. In kind it is ADME, organism-based. The following applies: read-out: Drug uptake. In outline:
as §2

Series [17] in a line: Intrinsic clearance in human liver microsomes at 1 uM preincubated for 5 mins followed by NADPH addition and measured after 45 mins by LC/MS/MS analysis. Format: ADME, microsome. The following applies: read-out: CLH.
The nature of series [18]: Half life in human liver microsomes at 1 uM preincubated for 5 mins followed by NADPH addition and measured by LC/MS/MS analysis. In kind it is ADME, microsome. The note with it: microsomes, 1 µM.
A short description of series [19]: Lipophilicity, log P of the compound. Format: physicochemical. The note with it: octanol/water.
Series [20] is described as follows: Drug uptake in BALB/c mouse brain at 25 mg/kg, po via gavage measured after 4 hrs post dose by LC-MS analysis. The note with it: in vivo.
Series [21] is described as follows: Half life in Sprague-Dawley rat liver microsomes at 1 uM preincubated for 5 mins followed by NADPH addition and measured by LC/MS/MS analysis. Format: ADME, microsome. The following applies: microsomes, 1 µM.
The nature of series [22]: Half life in CD1 mouse liver microsomes at 1 uM preincubated for 5 mins followed by NADPH addition and measured by LC/MS/MS analysis. The note with it: mouse, microsomes, 1 µM. Format: ADME, microsome.
Series [23] in a line: Drug uptake in BALB/c mouse intestine at 25 mg/kg, po via gavage measured after 2 hrs post dose by LC-MS analysis. In kind it is ADME, organism-based. The following applies: read-out: Drug uptake.
Series [24] can be described thus: Drug uptake in BALB/c mouse spleen at 25 mg/kg, po via gavage measured after 2 hrs post dose by LC-MS analysis. Format: ADME, organism-based. The following applies: in vivo.
The nature of series [25]: Intrinsic clearance in CD1 mouse liver microsomes at 1 uM preincubated for 5 mins followed by NADPH addition and measured after 45 mins by LC/MS/MS analysis. The note with it: read-out: CLH. Format: ADME, microsome.
Series [26] in a line: Drug uptake in BALB/c mouse liver at 25 mg/kg, po via gavage measured after 2 hrs post dose by LC-MS analysis. In kind it is ADME, organism-based. The following applies: in vivo.
Series [27] concerns the target Lanosterol 14-alpha-demethylase (Trypanosoma brucei brucei (strain 927/4 GUTat10.1)) (UniProt Q385E8). Kind of series: Inhibition of Trypanosoma brucei […] CYP51 expressed in Escherichia coli using [3-3H]-obtusifoliol as substrate after 60 mins by LC-MS analysis. A digest of the protocol: as §1
Series [28] in a line: Plasma concentration in BALB/c mouse assessed as time until the compound becomes undetectable at 25 mg/kg, po via gavage […]. In kind it is ADME, organism-based. The following applies: in vivo. In outline:
as §3

Series [29] can be described thus: Cmax in BALB/c mouse at 25 mg/kg, po via gavage measured after 2 hrs post dose by […]. Format: ADME, organism-based. On the set-up: dose 25 mg/kg, route oral. The note with it: in vivo. In outline:
as §3

Calls of active or inactive are those of the source. The rule behind the calls is not given here.

The text below walks through data of ChEMBL document CHEMBL4257584, “Sterol 14α-Demethylase Structure-Based Optimization of Drug Candidates for Human Infections with the Protozoan Trypanosomatidae” (J Med Chem, 2018).

Sequence of Putative lanosterol 14-alpha-demethylase (Leishmania infantum) (A2TEF2 1-480): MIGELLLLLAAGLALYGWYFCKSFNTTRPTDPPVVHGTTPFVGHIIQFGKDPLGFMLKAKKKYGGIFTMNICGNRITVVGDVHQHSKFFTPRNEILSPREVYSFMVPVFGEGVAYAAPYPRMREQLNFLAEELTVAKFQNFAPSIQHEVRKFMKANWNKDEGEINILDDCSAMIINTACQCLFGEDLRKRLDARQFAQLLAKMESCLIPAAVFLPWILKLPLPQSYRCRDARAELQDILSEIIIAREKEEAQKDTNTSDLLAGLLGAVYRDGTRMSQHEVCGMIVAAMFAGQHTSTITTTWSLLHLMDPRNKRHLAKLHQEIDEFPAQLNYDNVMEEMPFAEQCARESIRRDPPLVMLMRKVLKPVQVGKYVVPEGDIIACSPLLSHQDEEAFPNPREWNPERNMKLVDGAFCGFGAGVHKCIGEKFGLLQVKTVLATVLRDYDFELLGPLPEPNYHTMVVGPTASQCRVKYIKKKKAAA
Sequence of Lanosterol 14-alpha-demethylase (Trypanosoma brucei brucei (strain 927/4 GUTat10.1)) (Q385E8 1-481): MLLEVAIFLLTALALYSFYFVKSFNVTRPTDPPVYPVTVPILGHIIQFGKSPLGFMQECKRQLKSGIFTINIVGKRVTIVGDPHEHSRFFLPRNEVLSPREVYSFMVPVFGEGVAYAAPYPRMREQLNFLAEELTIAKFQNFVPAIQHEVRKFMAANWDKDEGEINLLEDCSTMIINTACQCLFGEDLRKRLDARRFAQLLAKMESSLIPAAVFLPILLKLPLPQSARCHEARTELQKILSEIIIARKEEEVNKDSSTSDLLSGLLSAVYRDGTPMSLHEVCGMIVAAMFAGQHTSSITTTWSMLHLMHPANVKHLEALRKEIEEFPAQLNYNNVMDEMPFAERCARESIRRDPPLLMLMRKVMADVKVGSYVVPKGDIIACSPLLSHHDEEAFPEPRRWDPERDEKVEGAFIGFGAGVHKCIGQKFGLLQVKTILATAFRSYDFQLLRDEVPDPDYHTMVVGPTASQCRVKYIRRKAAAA
Sequence of Sterol 14-alpha demethylase (Trypanosoma cruzi (strain CL Brener)) (Q7Z1V1 whole entry, looked up): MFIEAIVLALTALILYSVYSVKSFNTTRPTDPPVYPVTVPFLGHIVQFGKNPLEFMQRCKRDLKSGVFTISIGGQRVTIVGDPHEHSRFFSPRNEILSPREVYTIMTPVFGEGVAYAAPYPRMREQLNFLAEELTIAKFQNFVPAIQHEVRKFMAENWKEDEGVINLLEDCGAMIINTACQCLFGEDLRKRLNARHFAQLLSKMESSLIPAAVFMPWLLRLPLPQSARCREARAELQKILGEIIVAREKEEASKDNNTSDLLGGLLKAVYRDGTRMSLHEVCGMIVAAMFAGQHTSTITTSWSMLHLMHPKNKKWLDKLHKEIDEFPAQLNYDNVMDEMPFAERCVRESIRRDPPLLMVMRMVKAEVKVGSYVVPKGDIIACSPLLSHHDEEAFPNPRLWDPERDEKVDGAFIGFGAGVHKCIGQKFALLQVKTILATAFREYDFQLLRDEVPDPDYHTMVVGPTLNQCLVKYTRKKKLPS

Regarding `CS(=O)(=O)c1ccc(-c2ccc([C@H](Cn3ccnc3)NC(=O)c3ccc(-c4nnc(-c5ccccc5)o4)cc3)c(Cl)c2)cc1`, the Drug uptake result in series [1], in [5], in series [6], in [20], in series [24] and in [26] was “Not Active” each time. Also, the results for the CLhep predicted at 1 µM in series [2], in series [3] and in [12] were 31.7 mL/min/kg, 52.6 mL/min/kg and 7.46 mL/min/kg, respectively. Also, the inhibition result in series [4], in series [9] and in series [27] was “inactive” throughout. Further, the concentration at 4 h in series [7], in series [8], in series [10], in [13], in series [15] and in [16] was less than 0.1 µM throughout. Moreover, the CLint scaled at 1 µM in series [11] was 58.1 mL/min/kg; in series [17], 11.6 mL/min/kg; in series [25], 127 mL/min/kg. This compound also came in with a maximum concentration (Cmax) in series [14] of less than 0.1 µM. For the same compound, the t1/2 was found to be 108 min in [18], 48 min in [21] and 43 min in series [22]. This compound also showed a logP in [19] of 4.39. Besides, the concentration at 2 h in series [23] is 130 µM.
As to `O=C(N[C@@H](Cn1ccnc1)c1ccc(-c2ccccc2)cc1Cl)c1ccc(-c2nnc(-c3ccccc3)o2)cc1`, the CLhep predicted at 1 µM was 46.9 mL/min/kg in series [2], 24.8 mL/min/kg in [3] and 10.5 mL/min/kg in [12]. Further, the concentration at 4 h in series [7] was 5 µM; in [8], 21 µM; in series [10], 5 µM; in series [13], 9 µM; in series [15] it was 8 µM; in series [16], 0.1 µM. Also, in series [28], the Time is less than 10 h. Further, the results for the CLint scaled at 1 µM in series [11], in series [17] and in [25] were 142 mL/min/kg, 20.9 mL/min/kg and 34.2 mL/min/kg, respectively. In addition, the Cmax in series [14] and in [29] was 28 µM in each case. The t1/2 amounted to 60 min in series [18], 20 min in [21] and 160 min in [22]. For the same compound, the logP in series [19] worked out at 5.68.
